Assay [1] can be described thus: Her2 expression decrease, cell viability multiplex – SKBR3 breast tumor cells, AlphaScreen, ATP viability, primary screen (AID 461;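 active means Her2 level under about 52% in both replicate screens, with viability over 70% of control, limit read from the data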;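 on Her2 level: lower value means less Her2 protein in the cells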;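 on viability: percent of carrier control wells set as 100% viability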). The following applies: SKBR3 Her2 protein level, 18-24 h, measured here: SKBR3 viability, ATP luminescence, at 10 µM. In general terms: Bead proximity is the source of the signal in Alpha formats.
In assay [2] the target is Receptor tyrosine-protein kinase erbB-2 (Homo sapiens) (UniProt P04626). The assay is described as above. The following applies: 18-24 h, at 10 µM, stronger effect = lower value.
Receptor tyrosine-protein kinase erbB-2 (Homo sapiens), sequence (P04626 whole entry, looked up): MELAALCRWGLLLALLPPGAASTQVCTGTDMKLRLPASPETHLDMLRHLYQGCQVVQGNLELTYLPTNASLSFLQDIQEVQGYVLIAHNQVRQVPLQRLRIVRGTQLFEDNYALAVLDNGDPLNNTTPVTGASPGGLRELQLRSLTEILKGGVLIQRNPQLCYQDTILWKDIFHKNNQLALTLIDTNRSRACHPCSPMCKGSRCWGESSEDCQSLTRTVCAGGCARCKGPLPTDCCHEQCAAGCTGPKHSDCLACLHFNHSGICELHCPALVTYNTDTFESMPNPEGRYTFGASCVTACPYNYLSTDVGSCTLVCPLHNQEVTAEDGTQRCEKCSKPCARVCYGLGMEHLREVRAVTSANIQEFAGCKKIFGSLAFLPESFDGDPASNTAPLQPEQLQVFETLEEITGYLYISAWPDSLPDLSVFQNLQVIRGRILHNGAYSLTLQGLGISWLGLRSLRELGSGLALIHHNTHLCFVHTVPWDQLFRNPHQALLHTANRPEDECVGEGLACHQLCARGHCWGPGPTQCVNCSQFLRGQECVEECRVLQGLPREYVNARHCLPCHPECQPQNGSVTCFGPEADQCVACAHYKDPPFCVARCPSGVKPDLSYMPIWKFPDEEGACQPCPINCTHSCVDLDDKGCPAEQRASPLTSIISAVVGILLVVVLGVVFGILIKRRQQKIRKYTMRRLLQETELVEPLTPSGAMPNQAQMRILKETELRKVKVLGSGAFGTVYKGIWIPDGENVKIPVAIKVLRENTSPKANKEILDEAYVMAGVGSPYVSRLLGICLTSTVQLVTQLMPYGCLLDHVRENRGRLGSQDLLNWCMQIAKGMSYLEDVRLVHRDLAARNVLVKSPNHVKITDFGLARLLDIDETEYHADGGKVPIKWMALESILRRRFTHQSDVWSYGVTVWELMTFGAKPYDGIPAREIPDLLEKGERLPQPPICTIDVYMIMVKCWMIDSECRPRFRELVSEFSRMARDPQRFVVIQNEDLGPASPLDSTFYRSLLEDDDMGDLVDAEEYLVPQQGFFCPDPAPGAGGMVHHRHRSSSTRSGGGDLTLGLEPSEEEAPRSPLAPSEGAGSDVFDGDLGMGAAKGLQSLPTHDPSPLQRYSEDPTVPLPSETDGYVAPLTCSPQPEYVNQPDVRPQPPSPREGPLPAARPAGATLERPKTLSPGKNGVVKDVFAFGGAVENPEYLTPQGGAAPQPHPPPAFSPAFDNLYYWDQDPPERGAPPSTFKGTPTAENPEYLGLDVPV
Assay [3] in a line: reduced viability of SK-BR-3 breast cancer cells – cell-based, 24 h, human, pilot screen (AID 572;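 active means viability at or below 10% of carrier control in both of two separate runs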;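 further: compound exposure lasted between 18 and 24 h rather than exactly 24 h; 100% = carrier-treated control wells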). The following applies: SK-BR-3 viability, CellTiter-Glo luminescence, at 10 µM, stronger effect = lower value. In general terms: Cellular ATP, detected with luciferase, serves as a proxy for viable cell number.
The nature of assay [4]: HUVEC growth inhibition – cell-based, human, primary screen (AID 575;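 active means viability at or below 30% in both replicate assays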;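 further: 100% = median of untreated cell wells with 0.1% DMSO on each plate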). The following applies: HUVEC proliferation, CellTiter-Glo luminescence, 72 h; at 10 µM; stronger effect = lower value. Summed up: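 Test system: primary human umbilical vein endothelial cells. Quantity: 1250 cells/well. Compound: single 10 µM dose, 0.1% DMSO, from 5x medium stock. Timing: 72 h treatment at 37 °C. Detection: ATP-based CellTiter-Glo luminescent read. Benchmarks: vehicle and MePR control wells. Format: 384-well plates coated with collagen.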

The nature of assay [5]: H69AR cell proliferation blockers – human, duplicate replicates, primary screen (AID 580;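 active means viability at or under a set limit in both replicates, limit being median viability minus 3 SD, cut at about 48% in these data, passing the limit was not always enough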;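 further: 100% = mean luminescence of untreated wells and 0% = no signal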). The following applies: H69AR lung tumor cells viability, ATP luminescence, 72 h; at 10 µM; stronger effect = lower value.
The nature of assay [6]: MRP1 drug-resistance reversers in H69AR cells – cell-based, doxorubicin co-treatment, pilot screen (AID 601). The conditions noted are these: CellTiter-Glo, 72 h, at 10 µM; for differential viability (reversal): stronger effect = higher value.
Assay [7] in a line: yeast transport mutant growth inhibition pilot in 384-well plates, post-Golgi transport modulator project (AID 636; in the data active means inhibition above about 31%). The following applies: absorbance 615 nm, about 18 h, stronger effect = higher value.
Assay [8] in a line: growth suppression of yeast trafficking mutant, preliminary HTS, modulators of trafficking downstream of Golgi apparatus project, 1536-format plate, OD 615 nm (AID 637; in the data active means inhibition above about 30%). The conditions noted are these: yeast transport mutant growth, absorbance 615 nm, 18 h; stronger effect = higher value.
The mark [9] stands for this setting: H69AR cells + 2 uM doxorubicin, measured here: viability with 2 uM doxorubicin, stronger effect = lower value.
Setting [10] is: H69AR cells, compound alone cytotoxicity.

The source made the active and inactive calls.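 How the source made its calls, unless noted: active means viability loss from added drug above about 55%, and viability with drug at most 40%, in both replicates (limit read from the data, passing the limit was not always enough); inconclusive means both conditions met in only one replicate; inactive means neither replicate meets both conditions.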

As usually defined, the viability is a read-out of living cells in per cent, often relative to untreated cells. The term inhibition denotes the change of the read-out against control, counted positive when it falls. Take `CN(C)c1ccc(CNn2cnnc2)cc1`: the viability in assay [1] was 104%; in assay [3], 104% (inactive); in assay [4] it was 95.8% (inactive); in assay [5] it was 100% (inactive); in assay [6] (setting [9]), 105%; in assay [6] (setting [10]) it was 100%. In addition, the Her2 level in assay [2] was 88.5% (inactive). Besides, the differential viability (reversal) in assay [6] (H69AR cells + 2 uM doxorubicin) was -4.28% (inactive). Also, the values for the inhibition in assay [7] and in assay [8] were -4.08% (inactive) and 0.67% (inactive), respectively.
For `O=C(NCc1ccc2c(c1)OCO2)c1ccccn1`, the viability in assay [1] was 98.5%; in assay [3], 98.5% (inactive); in assay [4], 92.8% (inactive); in assay [5], 88.5% (inactive); in assay [6] (setting [9]), 85.2%; in assay [6] (setting [10]), 88.5%. Also, the Her2 level in assay [2] is 107% (inactive). Besides, the differential viability (reversal) in assay [6] (H69AR cells + 2 uM doxorubicin) is 3.29% (inactive). Besides, the inhibition in assay [7] was -6.27% (inactive); in assay [8], -12.1% (inactive).
For `COc1cccc(-c2noc(C3CCCN(C(=O)Cc4ccccc4)C3)n2)c1` (stereo not given), the viability is 95% in assay [1]; 95% (inactive) in assay [3]; 104% (inactive) in assay [4]; 85% (inactive) in assay [5]; 87.3% in assay [6] (setting [9]); 85% in assay [6] (setting [10]). Also, the Her2 level in assay [2] is 94% (inactive). Also, the differential viability (reversal) in assay [6] (H69AR cells + 2 uM doxorubicin) was -2.34% (inactive). The inhibition in assay [7] was -0.65% (inactive); in assay [8], -3.97% (inactive).
Turning to `C=CCn1c(=O)c2ccccc2n2c(SCC(=O)Nc3cc(C)on3)nnc12`, the viability in assay [1] is 92.5%; in assay [3], 92.5% (inactive); in assay [4], 87% (inactive); in assay [5], 98.3% (inactive); in assay [6] (setting [9]), 87.7%; in assay [6] (setting [10]), 98.3%. In addition, the Her2 level in assay [2] is 89% (inactive). Besides, the differential viability (reversal) in assay [6] (H69AR cells + 2 uM doxorubicin) is 10.6% (inactive). Besides, the inhibition in assay [7] is -3.65% (inactive); in assay [8], 1.75% (inactive).
With `CC(NC(=O)C1CCCN(S(=O)(=O)c2cccs2)C1)c1ccccc1` (stereo not given), the viability in assay [1] was 95%; in assay [3], 95% (inactive); in assay [4], 104% (inactive); in assay [5] it was 89.7% (inactive); in assay [6] (setting [9]) it was 88.2%; in assay [6] (setting [10]), 89.7%. In addition, in assay [2], the Her2 level is 80.5% (inactive). Moreover, in assay [6] (H69AR cells + 2 uM doxorubicin), the differential viability (reversal) is 1.41% (inactive). In addition, the inhibition in assay [7] is 1.03% (inactive); in assay [8], 1.17% (inactive).
Turning to `COC(=O)c1cc2ccsc2n1Cc1nc(-c2ccc(OC)cc2)oc1C`, the viability in assay [1] was 85.5%; in assay [3], 85.5% (inactive); in assay [4], 67.5% (inactive); in assay [5] it was 83.6% (inactive); in assay [6] (setting [9]) it was 95.6%; in assay [6] (setting [10]), 83.6%. Moreover, in assay [2], the Her2 level is 82% (inactive). Moreover, the differential viability (reversal) in assay [6] (H69AR cells + 2 uM doxorubicin) was -12% (inactive). Further, the inhibition is 0.13% (inactive) in assay [7] and -4.67% (inactive) in assay [8].
For `CC(=O)N1CCC2(CC1)CC(=O)c1cc(OCC(=O)NCc3ccc(C)cc3)ccc1O2`, the viability in assay [1] is 97%; in assay [3] it was 97% (inactive); in assay [4], 99.4% (inactive); in assay [5] it was 90% (inactive); in assay [6] (setting [9]), 90.3%; in assay [6] (setting [10]), 90%. Further, the Her2 level in assay [2] was 84% (inactive). In assay [6] (H69AR cells + 2 uM doxorubicin), the differential viability (reversal) is -0.255% (inactive). Moreover, the inhibition in assay [7] is -2.76% (inactive); in assay [8], 0.91% (inactive).
Turning to `O=C(NCc1ccco1)C1(S(=O)(=O)c2ccc(Cl)cc2)CC1`, the viability in assay [1] was 94%; in assay [3], 94% (inactive); in assay [4] it was 103% (inactive); in assay [5] it was 71.2% (inactive); in assay [6] (setting [9]) it was 92.8%; in assay [6] (setting [10]) it was 71.2%. In addition, in assay [2], the Her2 level is 86% (inactive). In addition, in assay [6] (H69AR cells + 2 uM doxorubicin), the differential viability (reversal) was -21.5% (inactive). Moreover, the inhibition in assay [7] was -0.65% (inactive); in assay [8], 24.1% (inactive).
As for `O=C(CN1CCN(c2cccc(Cl)c2)CC1)N1CCCC1`, the viability in assay [1] was 105%; in assay [3], 105% (inactive); in assay [4] it was 110% (inactive); in assay [5] it was 78.8% (inactive); in assay [6] (setting [9]) it was 81.5%; in assay [6] (setting [10]), 78.8%. Moreover, the Her2 level in assay [2] is 102% (inactive). The differential viability (reversal) in assay [6] (H69AR cells + 2 uM doxorubicin) is -2.74% (inactive). Moreover, the results for the inhibition in assay [7] and in assay [8] were -6.75% (inactive) and -7.46% (inactive), respectively.
Take `c1ccc(-c2nn3c(Cn4nnc5ccccc54)nnc3s2)nc1`: the viability in assay [1] is 102%; in assay [3], 102% (inactive); in assay [4], 75.6% (inactive); in assay [5], 101% (inactive); in assay [6] (setting [9]), 91.5%; in assay [6] (setting [10]), 101%. In addition, the Her2 level in assay [2] is 114% (inactive). In assay [6] (H69AR cells + 2 uM doxorubicin), the differential viability (reversal) is 9.54% (inactive). The results for the inhibition in assay [7] and in assay [8] were -2.89% (inactive) and -2.67% (inactive), respectively.
For the compound `CCOC(=O)C1CCCN(C(=O)c2cc3c(=O)n4cccc(C)c4nc3n2C)C1` (stereo not given), the viability in assay [1] was 106%; in assay [3], 106% (inactive); in assay [4], 108% (inactive); in assay [5] it was 94.3% (inactive); in assay [6] (setting [9]), 88.4%; in assay [6] (setting [10]), 94.3%. Further, in assay [2], the Her2 level is 77% (inactive). The differential viability (reversal) in assay [6] (H69AR cells + 2 uM doxorubicin) is 5.81% (inactive). Also, the inhibition in assay [7] was -7.3% (inactive); in assay [8], 2.7% (inactive).
Consider `CC(C)(C)OC(=O)NC(CCNC=C1C(=O)OC(C)(C)OC1=O)C(=O)O` (stereo not given), for which the viability in assay [1] is 105%; in assay [3] it was 105% (inactive); in assay [4], 104% (inactive); in assay [5], 101% (inactive); in assay [6] (setting [9]), 89.2%; in assay [6] (setting [10]) it was 101%. In addition, the Her2 level in assay [2] was 92.5% (inactive). The differential viability (reversal) in assay [6] (H69AR cells + 2 uM doxorubicin) was 11.6% (inactive). In addition, the results for the inhibition in assay [7] and in assay [8] were -7.03% (inactive) and -3.5% (inactive), respectively.
Consider `Cc1cc(C)cc(NC(=O)C2CCCN(S(=O)(=O)c3cnc[nH]3)C2)c1` (stereo not given), for which the viability is 99% in assay [1]; 99% (inactive) in assay [3]; 92.5% (inactive) in assay [4]; 88.6% (inactive) in assay [5]; 90.1% in assay [6] (setting [9]); 88.6% in assay [6] (setting [10]). Also, in assay [2], the Her2 level is 96% (inactive). For the same compound, the differential viability (reversal) in assay [6] (H69AR cells + 2 uM doxorubicin) was -1.48% (inactive). The values for the inhibition in assay [7] and in assay [8] were -4.27% (inactive) and 0.67% (inactive), respectively.
With `O=c1c(-c2ccc(Br)cc2)coc2c(CN3CCOCC3)c(O)ccc12`, the viability was 85.5% in assay [1]; 85.5% (inactive) in assay [3]; 101% (inactive) in assay [4]; 92.2% (inactive) in assay [5]; 96.5% in assay [6] (setting [9]); 92.2% in assay [6] (setting [10]). For the same compound, the Her2 level in assay [2] is 80.5% (inactive). Further, the differential viability (reversal) in assay [6] (H69AR cells + 2 uM doxorubicin) is -4.24% (inactive). Besides, the inhibition was -3.33% (inactive) in assay [7] and -2.22% (inactive) in assay [8].
Regarding `CCc1ccccc1NC(=O)CSc1nc2n[nH]c(C)c2c(=N)n1-c1ccc(OC)cc1`, the viability in assay [1] is 98.5%; in assay [3], 98.5% (inactive); in assay [4] it was 66.4% (inactive); in assay [5], 80% (inactive); in assay [6] (setting [9]), 82.3%; in assay [6] (setting [10]), 80%. Besides, the Her2 level in assay [2] was 77.5% (inactive). In addition, the differential viability (reversal) in assay [6] (H69AR cells + 2 uM doxorubicin) was -2.23% (inactive). The values for the inhibition in assay [7] and in assay [8] were -5.92% (inactive) and 6.51% (inactive), respectively.
In the case of `Cc1ccccc1-c1nc(CN2CCC(C(=O)NCCCN3CCCC3)CC2)c(C)o1`, the viability in assay [1] was 81.5%; in assay [3], 81.5% (inactive); in assay [4] it was 63% (inactive); in assay [5] it was 98.2% (inactive); in assay [6] (setting [9]) it was 89.3%; in assay [6] (setting [10]), 98.2%. Further, the Her2 level in assay [2] was 91.5% (inactive). For the same compound, the differential viability (reversal) in assay [6] (H69AR cells + 2 uM doxorubicin) is 8.91% (inactive). Further, the figures for the inhibition in assay [7] and in assay [8] were 1.32% (inactive) and 0.55% (inactive), respectively.

The record behind these values is PubChem BioAssay.
